Values after ≈ are worked out from the molar mass of the structure shown. Residues, ends and D or L forms follow the SMILES beside them.
Assays:
[1] = tested on: Staphylococcus aureus; assay: Antimicrobial activity against methicillin-resistant Staphylococcus aureus ATCC 33592 after 16 hrs; type: functional; conditions: ATCC 33592, 16 h
[2] = tested on: Staphylococcus epidermidis; assay: Antimicrobial activity against methicillin-resistant Staphylococcus epidermidis RP62A after 16 hrs; type: functional
[3] = tested on: Enterococcus faecalis; assay: Antimicrobial activity against Enterococcus faecalis ATCC 700802 after 16 hrs; type: functional; conditions: ATCC 700802, 16 h
In short: (§1)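 Broth microdilution: overnight cultures were reinoculated at 1:100, grown to mid-log phase, and diluted to 1 × 10^6 CFU/mL. Cells were mixed 1:1 with serial dilutions […] and incubated 16 h at 37 °C, then read at 600 nm. MIC is the lowest concentration with no growth. Repeated multiple times, in duplicate.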

[4] = tested on: Pseudomonas aeruginosa; assay: Antimicrobial activity against Pseudomonas aeruginosa ATCC 27853 after 16 hrs; type: functional; conditions: ATCC 27853, 16 h; in short: as §1
[5] = tested on: Escherichia; assay: Antimicrobial activity against Escherichia ATCC 25922 after 16 hrs; type: functional; conditions: ATCC 25922, 16 h; in short: as §1
[6] = Induction of hemolysis in human RBCs incubated for 1 hr; type: cell-based, Erythrocyte; conditions: red blood cells
In short: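 Fresh K2EDTA human RBCs were washed in PBS until the supernatant was clear and diluted to a 5% v/v suspension. This was mixed with equal volumes of compound dilutions for 1 h at 37 °C, centrifuged, and supernatant absorbance read at 360 nm. Hemolysis was normalized between PBS (0%) and 2% Triton X-100 (100%) controls. At least three repeats, in duplicate.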

[7] = tested on: N2a; assay: Cytotoxicity against mouse N2a cells assessed as cell viability after 36 hrs by MTT assay
[8] = Stability in presence of 0.1 mg/ml pronase in 100 mM pH 7.8 ammonium bicarbonate buffer at 37 degC assessed as compound degradation after 18 hrs by HPLC method; type: physicochemical; conditions: pH 7.8, 18 h
In short: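 Compound or control peptide AcVQIVYK (1 mg/mL) was incubated 18 h at 37 °C with Pronase in ammonium bicarbonate. Mixtures were dried by speed-vac at 60 °C, redissolved in water and run on analytical RP-HPLC: 5–100% acetonitrile/0.1% TFA gradient over 40 min at 1 mL/min.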

Stability [8]	Compound	MIC [1]	MIC [2]	MIC [3]	MIC [4]	MIC [5]	HC50 at 1 h [6]	EC50 [7]
	NCCCC[C@H](N)CN(CC(=O)N[C@@H](Cc1ccccc1)CN(CC(=O)N[C@@H](CCCCN)CN(CC(=O)N[C@@H](Cc1ccccc1)CN(CC(=O)N[C@@H](CCCCN)CN(CC(=O)N[C@@H](Cc1ccccc1)CN(CC(=O)N[C@@H](CCCCN)CN(CC(=O)N[C@@H](Cc1ccccc1)CN(CC(N)=O)S(=O)(=O)Cc1ccccc1)S(=O)(=O)CCN)S(=O)(=O)Cc1ccccc1)S(=O)(=O)Cc1ccccc1)S(=O)(=O)Cc1ccccc1)S(=O)(=O)CCN)S(=O)(=O)Cc1ccccc1)S(=O)(=O)Cc1ccccc1	3 µg/mL (≈ 1.15 µM)	2 µg/mL (≈ 0.769 µM)	10 µg/mL (≈ 3.84 µM)	15 µg/mL (≈ 5.76 µM)	3 µg/mL (≈ 1.15 µM)	120 µg/mL	
	CC(=O)N[C@@H](CC(C)C)CN(CC(=O)N[C@@H](CC(C)C)CN(CC(=O)N[C@@H](CC(C)C)CN(CC(=O)N[C@@H](CC(C)C)CN(CC(=O)N[C@@H](CC(C)C)CN(CC(=O)N[C@@H](CC(C)C)CN(CC(=O)N[C@@H](CC(C)C)CN(CC(=O)N[C@@H](CC(C)C)CN(CC(N)=O)S(=O)(=O)CCN)S(=O)(=O)CCN)S(=O)(=O)CCN)S(=O)(=O)CCN)S(=O)(=O)CCN)S(=O)(=O)CCN)S(=O)(=O)CCN)S(=O)(=O)CCN	> 50 µg/mL	> 50 µg/mL	> 50 µg/mL	> 50 µg/mL	> 50 µg/mL		
	CC(=O)N[C@@H](CCCCN)CN(CC(=O)N[C@@H](Cc1ccccc1)CN(CC(=O)N[C@@H](CCCCN)CN(CC(=O)N[C@@H](Cc1ccccc1)CN(CC(=O)N[C@@H](CCCCN)CN(CC(=O)N[C@@H](Cc1ccccc1)CN(CC(=O)N[C@@H](CCCCN)CN(CC(=O)N[C@@H](Cc1ccccc1)CN(CC(N)=O)S(=O)(=O)Cc1ccccc1)S(=O)(=O)CCN)S(=O)(=O)Cc1ccccc1)S(=O)(=O)Cc1ccccc1)S(=O)(=O)Cc1ccccc1)S(=O)(=O)CCN)S(=O)(=O)Cc1ccccc1)S(=O)(=O)Cc1ccccc1	5 µg/mL (≈ 1.89 µM)	2 µg/mL (≈ 0.756 µM)	10 µg/mL (≈ 3.78 µM)	20 µg/mL (≈ 7.56 µM)	3 µg/mL (≈ 1.13 µM)	80 µg/mL	
	CC(C)C[C@H](N)CN(CC(=O)N[C@@H](CC(C)C)CN(CC(=O)N[C@@H](CC(C)C)CN(CC(=O)N[C@@H](CCCCN)CN(CC(=O)N[C@@H](CC(C)C)CN(CC(=O)N[C@@H](CC(C)C)CN(CC(=O)N[C@@H](CC(C)C)CN(CC(=O)N[C@@H](CCCCN)CN(CC(N)=O)S(=O)(=O)CCN)S(=O)(=O)CC(C)C)S(=O)(=O)CCN)S(=O)(=O)CC(C)C)S(=O)(=O)CCN)S(=O)(=O)CC(C)C)S(=O)(=O)CCN)S(=O)(=O)CC(C)C	> 50 µg/mL	12 µg/mL (≈ 5.44 µM)	> 50 µg/mL	50 µg/mL (≈ 22.7 µM)	12 µg/mL (≈ 5.44 µM)	> 250 µg/mL	
	NCCCC[C@@H](CN(CC(N)=O)S(=O)(=O)CCN)NC(=O)CN(C[C@@H](N)Cc1ccccc1)S(=O)(=O)Cc1ccccc1	> 50 µg/mL	> 50 µg/mL	> 50 µg/mL	> 50 µg/mL	> 50 µg/mL		
	NCCCC[C@@H](CN(CC(N)=O)S(=O)(=O)CCN)NC(=O)CN(C[C@H](Cc1ccccc1)NC(=O)CN(C[C@H](Cc1ccccc1)NC(=O)CN(C[C@H](Cc1ccccc1)NC(=O)CN(C[C@H](CCCCN)NC(=O)CN(C[C@@H](N)Cc1ccccc1)S(=O)(=O)Cc1ccccc1)S(=O)(=O)CCN)S(=O)(=O)Cc1ccccc1)S(=O)(=O)CCN)S(=O)(=O)Cc1ccccc1	6 µg/mL (≈ 3.15 µM)	3 µg/mL (≈ 1.58 µM)	> 50 µg/mL	25 µg/mL (≈ 13.1 µM)	12 µg/mL (≈ 6.3 µM)	> 250 µg/mL	
	CC(=O)N[C@@H](Cc1ccccc1)CN(CC(=O)N[C@@H](Cc1ccccc1)CN(CC(=O)N[C@@H](Cc1ccccc1)CN(CC(=O)N[C@@H](Cc1ccccc1)CN(CC(=O)N[C@@H](Cc1ccccc1)CN(CC(=O)N[C@@H](Cc1ccccc1)CN(CC(=O)N[C@@H](Cc1ccccc1)CN(CC(=O)N[C@@H](Cc1ccccc1)CN(CC(N)=O)S(=O)(=O)CCN)S(=O)(=O)CCN)S(=O)(=O)CCN)S(=O)(=O)CCN)S(=O)(=O)CCN)S(=O)(=O)CCN)S(=O)(=O)CCN)S(=O)(=O)CCN	25 µg/mL (≈ 10.3 µM)	6 µg/mL (≈ 2.46 µM)	50 µg/mL (≈ 20.5 µM)	> 50 µg/mL	> 50 µg/mL	> 250 µg/mL	
	CC(=O)N[C@@H](Cc1ccccc1)CN(CC(=O)N[C@@H](Cc1ccccc1)CN(CC(=O)N[C@@H](Cc1ccccc1)CN(CC(=O)N[C@@H](CCCCN)CN(CC(=O)N[C@@H](Cc1ccccc1)CN(CC(=O)N[C@@H](Cc1ccccc1)CN(CC(=O)N[C@@H](Cc1ccccc1)CN(CC(=O)N[C@@H](CCCCN)CN(CC(N)=O)S(=O)(=O)CCN)S(=O)(=O)Cc1ccccc1)S(=O)(=O)CCN)S(=O)(=O)Cc1ccccc1)S(=O)(=O)CCN)S(=O)(=O)Cc1ccccc1)S(=O)(=O)CCN)S(=O)(=O)Cc1ccccc1	4 µg/mL (≈ 1.55 µM)	2 µg/mL (≈ 0.773 µM)	2 µg/mL (≈ 0.773 µM)	6 µg/mL (≈ 2.32 µM)	4 µg/mL (≈ 1.55 µM)	75 µg/mL	80 µg/mL (≈ 30.9 µM)
	NCCCC[C@@H](CN(CC(N)=O)S(=O)(=O)CCN)NC(=O)CN(C[C@H](Cc1ccccc1)NC(=O)CN(C[C@H](Cc1ccccc1)NC(=O)CN(C[C@H](Cc1ccccc1)NC(=O)CN(C[C@H](CCCCN)NC(=O)CN(C[C@H](Cc1ccccc1)NC(=O)CN(C[C@@H](N)Cc1ccccc1)S(=O)(=O)CCN)S(=O)(=O)Cc1ccccc1)S(=O)(=O)CCN)S(=O)(=O)Cc1ccccc1)S(=O)(=O)CCN)S(=O)(=O)Cc1ccccc1	3 µg/mL (≈ 1.36 µM)	3 µg/mL (≈ 1.36 µM)	> 50 µg/mL	12 µg/mL (≈ 5.45 µM)	12 µg/mL (≈ 5.45 µM)	> 250 µg/mL	
	CC(=O)N[C@@H](CCCCN)CN(CC(=O)N[C@@H](Cc1ccccc1)CN(CC(=O)N[C@@H](CCCCN)CN(CC(=O)N[C@@H](Cc1ccccc1)CN(CC(=O)N[C@@H](CCCCN)CN(CC(=O)N[C@@H](Cc1ccccc1)CN(CC(=O)N[C@@H](CCCCN)CN(CC(=O)N[C@@H](Cc1ccccc1)CN(CC(N)=O)S(=O)(=O)Cc1ccccc1)S(=O)(=O)CCN)S(=O)(=O)Cc1ccccc1)S(=O)(=O)CCN)S(=O)(=O)Cc1ccccc1)S(=O)(=O)CCN)S(=O)(=O)Cc1ccccc1)S(=O)(=O)CCN	12 µg/mL (≈ 4.71 µM)	4 µg/mL (≈ 1.57 µM)	6 µg/mL (≈ 2.35 µM)	> 50 µg/mL	6 µg/mL (≈ 2.35 µM)	150 µg/mL	
	CC(=O)N[C@@H](CCCCN)CN(CC(=O)N[C@@H](CCCCN)CN(CC(=O)N[C@@H](CCCCN)CN(CC(=O)N[C@@H](CCCCN)CN(CC(=O)N[C@@H](CCCCN)CN(CC(=O)N[C@@H](CCCCN)CN(CC(=O)N[C@@H](CCCCN)CN(CC(=O)N[C@@H](CCCCN)CN(CC(N)=O)S(=O)(=O)Cc1ccccc1)S(=O)(=O)Cc1ccccc1)S(=O)(=O)Cc1ccccc1)S(=O)(=O)Cc1ccccc1)S(=O)(=O)Cc1ccccc1)S(=O)(=O)Cc1ccccc1)S(=O)(=O)Cc1ccccc1)S(=O)(=O)Cc1ccccc1	> 50 µg/mL	> 50 µg/mL	> 50 µg/mL	> 50 µg/mL	> 50 µg/mL		
	NCCCC[C@@H](CN(CC(N)=O)S(=O)(=O)CCN)NC(=O)CN(C[C@H](Cc1ccccc1)NC(=O)CN(C[C@H](Cc1ccccc1)NC(=O)CN(C[C@@H](N)Cc1ccccc1)S(=O)(=O)Cc1ccccc1)S(=O)(=O)CCN)S(=O)(=O)Cc1ccccc1	> 50 µg/mL	20 µg/mL (≈ 15.6 µM)	> 50 µg/mL	> 50 µg/mL	25 µg/mL (≈ 19.5 µM)	> 250 µg/mL	
	CC[C@H](C)[C@H](NC(=O)CN)C(=O)NCC(=O)N[C@@H](CCCCN)C(=O)N[C@@H](Cc1ccccc1)C(=O)N[C@@H](CC(C)C)C(=O)N[C@@H](CCCCN)C(=O)N[C@@H](CCCCN)C(=O)N[C@@H](C)C(=O)N[C@@H](CCCCN)C(=O)N[C@@H](CCCCN)C(=O)N[C@@H](Cc1ccccc1)C(=O)NCC(=O)N[C@@H](CCCCN)C(=O)N[C@@H](C)C(=O)N[C@@H](Cc1ccccc1)C(=O)N[C@H](C(=O)N[C@@H](CCCCN)C(=O)N[C@H](C(=O)N[C@@H](CC(C)C)C(=O)N[C@@H](CCCCN)C(=O)N[C@@H](CCCCN)C(N)=O)[C@@H](C)CC)C(C)C [PEXIGANAN] (H-GIGKFLKKAKKFGKAFVKILKK-NH2)	16 µg/mL (≈ 6.46 µM)	8 µg/mL (≈ 3.23 µM)	32 µg/mL (≈ 12.9 µM)	16 µg/mL (≈ 6.46 µM)	8 µg/mL (≈ 3.23 µM)		
Unstable	CC[C@H](C)[C@H](NC(=O)[C@H](CCC(N)=O)NC(=O)[C@@H](NC(C)=O)C(C)C)C(=O)N[C@H](C(=O)N[C@@H](Cc1ccc(O)cc1)C(=O)N[C@@H](CCCCN)C(=O)O)C(C)C (Ac-VQIVYK-OH)							
	CC(=O)N[C@@H](CC(C)C)CN(CC(=O)N[C@@H](CC(C)C)CN(CC(=O)N[C@@H](CC(C)C)CN(CC(=O)N[C@@H](CCCCN)CN(CC(=O)N[C@@H](CC(C)C)CN(CC(=O)N[C@@H](CC(C)C)CN(CC(=O)N[C@@H](CC(C)C)CN(CC(=O)N[C@@H](CCCCN)CN(CC(N)=O)S(=O)(=O)CCN)S(=O)(=O)CC(C)C)S(=O)(=O)CCN)S(=O)(=O)CC(C)C)S(=O)(=O)CCN)S(=O)(=O)CC(C)C)S(=O)(=O)CCN)S(=O)(=O)CC(C)C	> 50 µg/mL	12 µg/mL (≈ 5.34 µM)	> 50 µg/mL	50 µg/mL (≈ 22.2 µM)	25 µg/mL (≈ 11.1 µM)	> 250 µg/mL	
	NCCCC[C@H](N)CN(CC(=O)N[C@@H](Cc1ccccc1)CN(CC(=O)N[C@@H](Cc1ccccc1)CN(CC(=O)N[C@@H](Cc1ccccc1)CN(CC(=O)N[C@@H](CCCCN)CN(CC(N)=O)S(=O)(=O)CCN)S(=O)(=O)Cc1ccccc1)S(=O)(=O)CCN)S(=O)(=O)Cc1ccccc1)S(=O)(=O)CCN	> 50 µg/mL	20 µg/mL (≈ 12.8 µM)	> 50 µg/mL	> 50 µg/mL	25 µg/mL (≈ 16 µM)	> 250 µg/mL	
